The source of these data is ChEMBL document CHEMBL2163319, “Stereoselective synthesis and antiviral activity of methyl-substituted cycloSal-pronucleotides” (J Med Chem, 2012).

One may read the EC50 as the concentration at which the effect is half-maximal. Usually CC50 stands for the concentration that lowers cell viability or growth by half. A high value points to better tolerance by the cells. Broadly, the half-life is the time in which the quantity being followed falls by half. A high value points to slow decline.

In data set [1] the test system is Human immunodeficiency virus 2. Nature of the data set: Antiviral activity against HIV-2 infected in thymidine kinase deficient CEM cells assessed as inhibition of virus-induced cytopathicity after 4 days. It counts as functional, organism-based. Conditions: Human immunodeficiency virus 2, CCRF-CEM, 96 h. An outline of the steps: (§1)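 Wild-type CEM/0 or thymidine kinase-deficient CEM/TK- T-lymphocyte cultures infected with HIV-1 or HIV-2 and exposed to virus and compound together for 4 days. Giant cell formation (virus-induced cytopathicity) scored by microscopy; value is the 50% effective concentration.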
In general terms: Cytopathic effects are the visible damage that an infection or toxin causes in cultured cells.

Data set [2] has as its system Human immunodeficiency virus 2. Nature of the data set: Antiviral activity against HIV-2 infected in wild type CEM cells assessed as inhibition of virus-induced cytopathicity after 4 days. The format is functional, organism-based. The conditions noted are these: Human immunodeficiency virus 2, CCRF-CEM, 96 h. The method in brief: as §1
Data set [3] concerns Human immunodeficiency virus 1. Nature of the data set: Antiviral activity against HIV-1 infected in wild type CEM cells assessed as inhibition of virus-induced cytopathicity after 4 days. Conditions: Human immunodeficiency virus 1, CCRF-CEM, 96 h. The format is functional, organism-based. An outline of the steps: as §1
A short description of data set [4]: Cytotoxicity against human CEM cells. The format is cell-based. The conditions noted are these: CCRF-CEM (CEM) cells.
A short description of data set [5]: Hydrolysis half life in human CEM cell extracts at pH 6.9. It counts as ADME, CCRF-CEM. The method in brief:
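CEM cell extracts (pH 6.9) incubated with the triester, added from a 3.0 mM DMSO stock, and sampled at several incubation times. Hydrolysis half-life determined.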

Data set [6] is described as follows: Hydrolysis half life in 25 mM phosphate buffer at pH 7.3 by reversed HPLC analysis. The format is physicochemical.

With `Cc1cccc2c1O[P@@](=O)(OC[C@@H]1C=C[C@H](n3cc(C)c(=O)[nH]c3=O)O1)OC2`, the concentration for a half-maximal effect (EC50) was found to be 3200 nM in data set [1], 1100 nM in data set [2] and 480 nM in data set [3]. The same compound returned a CC50 in data set [4] of 179000 nM. The figures for the half-life in data set [5] and in data set [6] were 8.7 h and 9.2 h, respectively.
On to `Cc1cccc2c1O[P@](=O)(OC[C@@H]1C=C[C@H](n3cc(C)c(=O)[nH]c3=O)O1)OC2`, for which the figures for the EC50 in data set [1], in data set [2] and in data set [3] were 160 nM, 170 nM and 90 nM, respectively. Further, the CC50 in data set [4] was 39000 nM. For the same compound, the results for the half-life in data set [5] and in data set [6] were 18 h and 22.1 h, respectively.
Turning to `Cc1cn([C@H]2C=C[C@@H](CO)O2)c(=O)[nH]c1=O` [STAVUDINE], the EC50 in data set [1] was determined as 150000 nM; in data set [2], 1300 nM; in data set [3] it was 780 nM. Also, in data set [4], the CC50 is over 250000 nM.
